The assay concerns 7TDI. As to the kind of experiment: Inhibition of IL6-dependent growth of 7TDI cells at 10 uM relative to madindoline A. The format is functional, Mus musculus. The gist of the method: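 IL-6-dependent 7TDI cell line; growth inhibition measured with each analogue present at 10 μM. Values expressed against the natural compound.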
In turn, `CC1=C(C)C(=O)C(C)(CN2c3ccccc3[C@]3(O)CCO[C@H]23)C1=O` came in with an Activity of 0.

In turn, `CCCCCCCCCC1=C(C)C(=O)[C@](C)(CN2c3ccccc3[C@]3(O)CCO[C@H]23)C1=O` gave an Activity of 3.9.

Consider `CC1=C(Cc2ccccc2)C(=O)[C@@](C)(CN2c3ccccc3[C@]3(O)CCO[C@H]23)C1=O`, for which the Activity was 0.9.

Consider `CCCCC1=C(C)C(=O)[C@@](C)(CN2c3ccccc3[C@]3(OC(=O)c4ccccc4)CCO[C@H]23)C1=O`, for which the Activity came out at 2.6.

Regarding `CCCCCC(=O)O[C@@]12CCO[C@@H]1N(C[C@]1(C)C(=O)C(C)=C(CCCC)C1=O)c1ccccc12`, the Activity was 2.6.

The compound `CC1=C(C)C(=O)CC1=O` yielded an Activity of 0.

Take `O[C@@]12CCO[C@@H]1Nc1ccccc12`: the Activity was 0.

`CCCCC1=C(C)C(=O)[C@@](C)(CN2c3ccc(Cl)cc3[C@]3(O)CCO[C@H]23)C1=O` returned an Activity of 0.8.

Turning to `CCCCCCCCCCCCCCCCCCCCCC1=C(C)C(=O)[C@](C)(CN2c3ccccc3[C@]3(O)CCO[C@H]23)C1=O`, the Activity was 0.

Take `CCCCC1=C(C)C(=O)[C@@](C)(CN2c3ccccc3[C@@]3(O)CCO[C@@H]23)C1=O`: the Activity worked out at 0.

As for `CCCCCCCC1=C(C)C(=O)[C@](C)(CN2c3ccccc3[C@]3(O)CCO[C@H]23)C1=O`, the Activity was 3.2.

With `CCCCC1=C(C)C(=O)[C@@](C)(CN2c3ccc(Br)cc3[C@]3(O)CCO[C@H]23)C1=O`, the Activity is reported as 2.8.

Turning to `CCCCC1=C(C)C(=O)[C@@](C)(Cn2cc(CCO)c3ccccc32)C1=O`, the Activity is recorded as 0.9.

With `CCCCCCCCCCCC1=C(C)C(=O)[C@](C)(CN2c3ccccc3[C@]3(O)CCO[C@H]23)C1=O`, the Activity was determined as 3.4.

In turn, `CCC1=C(C)C(=O)[C@](C)(CN2c3ccccc3[C@]3(O)CCO[C@H]23)C1=O` showed an Activity of 0.

In the case of `CCCCC1=C(C)C(=O)[C@@](C)(CN2c3ccccc3[C@]3(O)CCO[C@H]23)C1=O`, the Activity was 1.

`CCCCC1=C(C)C(=O)[C@@](C)(CN2c3ccc(I)cc3[C@]3(O)CCO[C@H]23)C1=O`: the Activity was found to be 2.8.

Consider `CCCCCCCCCC(=O)O[C@@]12CCO[C@@H]1N(C[C@]1(C)C(=O)C(C)=C(CCCC)C1=O)c1ccccc12`, for which the Activity is listed as 0.

Take `CCCCC1=C(C)C(=O)[C@@](C)(CN2c3ccccc3[C@]3(OC(C)=O)CCO[C@H]23)C1=O`: the Activity is listed as 1.2.

The values above are taken from ChEMBL document CHEMBL1147008, “Design, synthesis, and biological activities of madindoline analogues” (2006).
